Assay results: ChEMBL document CHEMBL4304827, “Design, synthesis and evaluation of structurally diverse chrysin-chromene-spirooxindole hybrids as anticancer agents” (Bioorg Med Chem, 2019)
Active and inactive are the calls of the source. The calls are words filed in the database; no cut-off is given here.

What was measured:
[1] = system: A549; test: Induction of apoptosis in human A549 cells incubated for 24 hrs by annexin V FITC and PI staining based flow cytometry; assay type: functional, cell-based
[2] = system: NCI-H1299; test: Antiproliferative activity against human H1299 cells assessed as reduction in cell proliferation incubated for 48 hrs by MTT assay; assay type: functional, cell-based; conditions: NCI-H1299, 48 h
In short: (§1)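 Log-phase cells were plated at 5 × 10^3/well in RPMI-1640 with 10% FBS and cultured 24 h. Compounds were added at graded concentrations (DMSO <0.1%) for 48 h. MTT (5 mg/mL) was added for about 4 h, formazan was dissolved in DMSO and A490 was read. IC50 was calculated from ≥3 independent experiments and reported as mean ± SD. Chrysin served as positive control.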

[3] = system: PC-3; test: Antiproliferative activity against human PC3 cells assessed as reduction in cell proliferation incubated for 48 hrs by MTT assay; assay type: functional, cell-based; conditions: PC-3, 48 h; in short: as §1
[4] = system: MRC5; test: Cytotoxicity against human MRC5 cells assessed as reduction in cell proliferation incubated for 48 hrs by MTT assay; assay type: cell-based; conditions: MRC5, 48 h; in short: as §1
[5] = system: A549; test: Induction of apoptosis in human A549 cells assessed as morphological changes by measuring rounded cells with weak adhesion incubated for 24 hrs; assay type: functional, cell-based
In short: (§2)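 A549 cells were plated at 3 × 10^5/well and cultured 12 h, then exposed to various concentrations for 24 h. Morphology was observed by microscopy. AO-EB stain (1 mg/mL each, in PBS) was applied for 10 min at room temperature in the dark. Harvested cells were stained with PI for 15 min at room temperature in the dark, then washed. Both stains were examined by fluorescence microscopy.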

[6] = system: A549; test: Induction of apoptosis in human A549 cells assessed as chromatin shrinkage and apoptotic body formation at higher concentrations incubated for 24 hrs by AO-EB staining based fluorescence microscopy; assay type: functional, cell-based; in short: as §2
[7] = system: A549; test: Induction of apoptosis in human A549 cells assessed as compromised cell membrane boundaries at 5 to 20 uM incubated for 24 hrs by PI staining based fluorescence microscopy; assay type: functional; in short: as §2
[8] = system: A549; test: Induction of apoptosis in human A549 cells assessed as increase in DNA ladder formation incubated for 24 hrs by agarose gel electrophoresis method; assay type: functional, cell-based
In short: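 A549 cells were treated with various concentrations for 24 h. Genomic DNA was isolated by lysis, RNase A and proteinase K digestion, then ethanol precipitation. DNA was run on a 2% agarose gel to visualize ladder formation.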

[9] = system: A549; test: Induction of apoptosis in human A549 cells assessed as early apoptotic cells at 5 uM incubated for 24 hrs by annexin V FITC and PI staining based flow cytometry (reference value: 0.53%); assay type: functional
[10] = system: A549; test: Induction of apoptosis in human A549 cells assessed as late apoptotic cells at 25 uM incubated for 24 hrs by annexin V FITC and PI staining based flow cytometry (reference value: 1.32%); assay type: functional
[11] = system: A549; test: Induction of apoptosis in human A549 cells assessed as late apoptotic cells at 50 uM incubated for 24 hrs by annexin V FITC and PI staining based flow cytometry (reference value: 1.32%); assay type: functional
[12] = system: A549; test: Induction of apoptosis in human A549 cells assessed as necrotic cells at 5 uM incubated for 24 hrs by annexin V FITC and PI staining based flow cytometry (reference value: 2.43%); assay type: functional
[13] = system: A549; test: Induction of ROS production in human A549 cells incubated for 24 hrs by DCFH-DA staining based fluorescence microscopy; assay type: functional, cell-based
In short: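 A549 cells were plated at 3 × 10^5/well and cultured 12 h, then treated with various concentrations for 24 h. They were washed in serum-free medium and loaded with DCFH-DA (10 μM) for 20 min at 37 °C in the dark. DCF fluorescence was imaged by fluorescence microscopy.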

[14] = system: A549; test: Induction of apoptosis in human A549 cells assessed as increase in caspase 9 activity at 100 uM incubated for 24 hrs by colorimetry relative to control; assay type: functional
In short: (§3)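 A549 cells were plated at 3 × 10^5/well and cultured 12 h, then treated with various concentrations for 24 h. Cells were lysed on ice for 60 min. Lysate containing 200 μg protein was incubated with caspase-3, -8 or -9 colorimetric substrate at 37 °C for 4 h in the dark, and A405 was read. Activation = (treated − blank)/(control − blank). Mean ± SD, ≥3 experiments.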

[15] = system: A549; test: Induction of apoptosis in human A549 cells assessed as downregulation of Bcl2 protein expression incubated for 24 hrs by Western blot analysis; assay type: functional, cell-based
In short: (§4)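 A549 cells were treated with various concentrations for 24 h and lysed in RIPA buffer with 1 mM PMSF. Protein (20 μg) was resolved on 8-12% SDS-PAGE and transferred to PVDF. Membranes were blocked in 5% milk and probed with primary antibodies overnight at 4 °C, then with anti-rabbit secondary. Bands were quantified by densitometry. Mean ± SD, ≥3 experiments.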

[16] = system: A549; test: Induction of apoptosis in human A549 cells assessed as downregulation of 5-Lox protein expression incubated for 24 hrs by Western blot analysis; assay type: functional, cell-based; in short: as §4
[17] = system: A549; test: Induction of apoptosis in human A549 cells assessed as downregulation of MDM2 protein expression incubated for 24 hrs by Western blot analysis; assay type: functional, cell-based; in short: as §4
[18] = system: A549; test: Induction of apoptosis in human A549 cells assessed as upregulation of Bax protein expression incubated for 24 hrs by Western blot analysis; assay type: functional, cell-based; in short: as §4
[19] = system: A549; test: Induction of apoptosis in human A549 cells assessed as upregulation of Cyt c protein expression incubated for 24 hrs by Western blot analysis; assay type: functional, cell-based; in short: as §4
[20] = system: A549; test: Induction of apoptosis in human A549 cells assessed as upregulation of p21 protein expression incubated for 24 hrs by Western blot analysis; assay type: functional, cell-based; in short: as §4
[21] = system: A549; test: Antimigratory activity in human A549 cells assessed as reduction in cell migration incubated for 36 hrs by transwell migration assay; assay type: functional, cell-based
In short: (§5)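 Cells were suspended at 1 × 10^4/mL in RPMI-1640 with 1% FBS and seeded in the upper chamber. For the invasion assay the upper chamber was coated with Matrigel. The lower chamber held medium with 10% FBS. Compound was given at various concentrations for 36 h. Membranes were methanol-fixed and stained with 0.1% crystal violet. Cells on the lower side were counted relative to control (100%). Mean ± SD, ≥3 experiments.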

[22] = system: A549; test: Antimigratory activity in human A549 cells assessed as reduction in cell invasion incubated for 36 hrs by matrigel transwell migration assay; assay type: functional, cell-based; in short: as §5
[23] = system: A549; test: Induction of apoptosis in human A549 cells assessed as downregulation of Bcl2 protein expression at 10 uM by Western blot analysis; assay type: functional, cell-based; conditions: TDE = time-dependent effect
In short: (§6)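 A549 cells were exposed to 10 μM for different times and lysed in RIPA buffer with 1 mM PMSF. Protein (20 μg) was separated on 8-12% SDS-PAGE and transferred to PVDF. Membranes were blocked in 5% milk and incubated with primary antibodies overnight at 4 °C, then with anti-rabbit secondary. Bands were quantified by densitometry. Mean ± SD, ≥3 experiments.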

[24] = system: A549; test: Induction of apoptosis in human A549 cells assessed as downregulation of 5-Lox protein expression at 10 uM by Western blot analysis; assay type: functional, cell-based; conditions: TDE = time-dependent effect; in short: as §6
[25] = system: A549; test: Induction of apoptosis in human A549 cells assessed as downregulation of MDM2 protein expression at 10 uM by Western blot analysis; assay type: functional, cell-based; conditions: TDE = time-dependent effect; in short: as §6
[26] = system: A549; test: Induction of apoptosis in human A549 cells assessed as increase in caspase 8 activity incubated for 24 hrs by colorimetry; assay type: functional, cell-based; in short: as §3

## CN1C(=O)C2(C(C#N)=C(N)Oc3cc4oc(-c5ccccc5)cc(=O)c4c(O)c32)c2cc(Br)ccc21 (stereo unspecified)
[1]
  Activity: Dose-dependent effect
[2]
  IC50: 7.61 µM
[3]
  IC50: 20.3 µM
[4]
  IC50: > 100 µM
[5]
  Activity: Dose-dependent effect
[6]
  Activity: Active
[7]
  Activity: Active
[8]
  Activity: Dose-dependent effect
[9]
  Activity: 6.53%
[10]
  Activity: 13.7%
[11]
  Activity: 24.8%
[12]
  Activity: 0.732%
[13]
  Activity: Dose-dependent effect
[14]
  fold change (FC): 1.81
[15]
  inhibition: Dose-dependent effect
[16]
  inhibition: Dose-dependent effect
[17]
  inhibition: Dose-dependent effect
[18]
  Activity: Dose-dependent effect
[19]
  Activity: Dose-dependent effect
[20]
  Activity: Dose-dependent effect
[21]
  inhibition: Dose-dependent effect
[22]
  inhibition: Dose-dependent effect
[23]
  inhibition: Tde
[24]
  inhibition: Tde
[25]
  inhibition: Tde
[26]
  Activity: Dose-dependent effect
